Data on 3 compounds can be found in ChEMBL document CHEMBL4819096, “Antibacterial activity of noscapine analogs” (Bioorg Med Chem Lett, 2021).

Converted amounts (≈) assume the structure as drawn. The source made the active and inactive calls. No cut-off for these calls is given here.

In data set [1] the test system is Pseudomonas aeruginosa. As to the kind of experiment: Antibacterial activity against ampicillin/cefotaxime-resistant Pseudomonas aeruginosa ATCC 27853 assessed as inhibition of bacterial growth measured after 16 to 20 hrs by two-fold serial microbroth dilution method. The conditions noted are these: time 16-20 hrs. In kind it is functional, organism-based. Summed up: (§1)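 Broth microdilution MIC in LB and M9 medium. Inoculum adjusted to about 5 × 10⁵ cells/ml. Compound serially diluted twofold. Plates covered and incubated at 37 °C with shaking. OD600 read; MIC taken as the lowest concentration giving no growth after 16–20 h.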
In general terms: In broth dilution the organism is exposed to a series of concentrations in liquid medium.

In another data set the test system is Hafnia alvei. As to the kind of experiment: Antibacterial activity against Ampicillin resistant Hafnia alvei O31 assessed as inhibition of bacterial growth measured after 16 to 20 hrs by two-fold serial microbroth dilution method. In kind it is functional, organism-based. The note with it: time 16-20 hrs. The gist of the method:
as §1

The next data set concerns Klebsiella pneumoniae. In words: Antibacterial activity against ampicillin/fosfomycin-resistant Klebsiella pneumonia 181210171-2 assessed as inhibition of bacterial growth measured after 16 to 20 hrs by two-fold serial microbroth dilution method. The conditions noted are these: time 16-20 hrs. The data set is classed as functional, organism-based. The gist of the method: as §1

In a further data set the test system is Candida albicans. As to the kind of experiment: Antibacterial activity against ampicillin/cefotaxime/tetracycline/ceftriaxone/fosfomycin-resistant Candida albicans 181210169-1 assessed as inhibition of fungal growth measured after 16 to 20 hrs by two-fold serial microbroth dilution method. The data set is classed as functional, organism-based. The note with it: time 16-20 hrs. The gist of the method:
as §1

Data set [2] in a line: Selectivity index, ratio of CC50 for human HEK293 cells to MIC for antibacterial activity against Escherichia coli. The data set is classed as toxicity. The note with it: read-out: Selectivity Index.
The test system of data set [3] is Pseudomonas aeruginosa. In words: Antibacterial activity against Pseudomonas aeruginosa R42 assessed as inhibition of bacterial growth measured after 16 to 20 hrs by two-fold serial microbroth dilution method. The data set is classed as functional, organism-based. The conditions noted are these: time 16-20 hrs. Summed up:
(§2)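 Broth microdilution in LB and M9 medium. Inoculum adjusted to about 5 × 10⁵ cells/ml. Compound diluted twofold serially in microplate wells, then plates covered and incubated at 37 °C with shaking. Growth read as OD600. MIC taken as the lowest concentration giving no growth after 16–20 h.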

In another data set the test system is Klebsiella aerogenes. As to the kind of experiment: Antibacterial activity against Enterobacter aerogenes R41 assessed as inhibition of bacterial growth measured after 16 to 20 hrs by two-fold serial microbroth dilution method. The note with it: time 16-20 hrs. In kind it is functional, organism-based. Summed up: as §2
In data set [4] the test system is HEK293. In words: Induction of cell cycle arrest in human HEK293 cells assessed as increase in accumulation of cells at S phase at 71 uM after 24 hrs by propidium iodide staining based flow cytometry. The note with it: hek293, 24 h. Summed up: (§3)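 Cell-cycle profiling of HEK293 cells treated with compound or vehicle (0.1% DMSO). Cells harvested (400 × g, 5 min) and fixed in ice-cold 70% ethanol for 24 h at −20 °C. Washed in PBS, treated with RNase A (0.5 mg/ml, 5 min, room temperature), then stained with propidium iodide (50 µg/ml, 30 min). DNA content read by flow cytometry on a linear scale. At least duplicate; mean ± S.E.M.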
Background: Flow cytometry measures light scatter and fluorescence of single cells or particles in a stream.

Another data set has as its system Morganella morganii. In words: Antibacterial activity against Morganella morganii R36 assessed as inhibition of bacterial growth measured after 16 to 20 hrs by two-fold serial microbroth dilution method. The data set is classed as functional, organism-based. The note with it: time 16-20 hrs. The gist of the method:
as §2

The next data set has as its system Enterobacter cloacae. In words: Antibacterial activity against ampicillin/cefotaxime/tetracycline/ceftriaxone-resistant Enterobacter cloacae O3 assessed as inhibition of bacterial growth measured after 16 to 20 hrs by two-fold serial microbroth dilution method. The note with it: time 16-20 hrs. The data set is classed as functional, organism-based. The gist of the method:
as §1

Data set [5] relates to Escherichia coli. In words: Antibacterial activity against Escherichia coli ATCC25922 assessed as inhibition of bacterial growth measured after 16 to 20 hrs by two-fold serial microbroth dilution method. The conditions noted are these: ATCC 25922, time 16-20 hrs. The data set is classed as functional, organism-based. Summed up:
as §2

In another data set the test system is Bacillus subtilis. As to the kind of experiment: Antibacterial activity against Bacillus subtilis 3HM assessed as inhibition of bacterial growth measured after 16 to 20 hrs by two-fold serial microbroth dilution method. In kind it is functional, organism-based. The note with it: time 16-20 hrs. Summed up: as §2
For a further data set, the system named is Proteus sp. In words: Antibacterial activity against ampicillin/cefotaxime/tetracycline/ceftriaxone/fosfomycin-resistant Proteus sp. O14 assessed as inhibition of bacterial growth measured after 16 to 20 hrs by two-fold serial microbroth dilution method. In kind it is functional, organism-based. The note with it: time 16-20 hrs. The gist of the method: as §1

Data set [6] relates to HEK293. As to the kind of experiment: Induction of cell cycle arrest in human HEK293 cells assessed as increase in accumulation of apoptotic cells at sub G1 phase at 71 uM measured after 48 hrs by propidium iodide staining based flow cytometry. The conditions noted are these: hek293, 48 h. Summed up: as §3
The test system of a further data set is Citrobacter koseri. As to the kind of experiment: Antibacterial activity against Citrobacter koseri R38 assessed as inhibition of bacterial growth measured after 16 to 20 hrs by two-fold serial microbroth dilution method. The data set is classed as functional, organism-based. The note with it: time 16-20 hrs. Summed up:
as §2

Data set [7] has as its system Escherichia coli. As to the kind of experiment: Antibacterial activity against ampicillin/cefotaxime/tetracycline/ceftriaxone-resistant Escherichia coli mx7 assessed as inhibition of bacterial growth measured after 16 to 20 hrs by two-fold serial microbroth dilution method. The data set is classed as functional, organism-based. The conditions noted are these: time 16-20 hrs. Summed up: as §1

The test system of data set [8] is Escherichia coli. In words: Antibacterial activity against Escherichia coli assessed as inhibition of bacterial growth measured after 16 to 20 hrs by two-fold serial microbroth dilution method. The data set is classed as functional. The note with it: time 16-20 hrs. The gist of the method:
as §2

The subject of another data set is Proteus vulgaris. In words: Antibacterial activity against Proteus vulgaris O41 assessed as inhibition of bacterial growth measured after 16 to 20 hrs by two-fold serial microbroth dilution method. The data set is classed as functional, organism-based. The conditions noted are these: time 16-20 hrs. Summed up: as §2
In another data set the test system is Staphylococcus aureus. As to the kind of experiment: Antibacterial activity against Fosfomycin resistant Staphylococcus aureus ATCC USA 206 assessed as inhibition of bacterial growth measured after 16 to 20 hrs by two-fold serial microbroth dilution method. In kind it is functional, organism-based. The conditions noted are these: time 16-20 hrs. Summed up: as §1

The next data set deals with Aeromonas. As to the kind of experiment: Antibacterial activity against Aeromonas sp. O9 assessed as inhibition of bacterial growth measured after 16 to 20 hrs by two-fold serial microbroth dilution method. The note with it: time 16-20 hrs. In kind it is functional, organism-based. The gist of the method: as §2
A further data set has as its system Enterobacter. In words: Antibacterial activity against Enterobacter sp. O54 assessed as inhibition of bacterial growth measured after 16 to 20 hrs by two-fold serial microbroth dilution method. The data set is classed as functional, organism-based. The conditions noted are these: time 16-20 hrs. The gist of the method: as §2
The nature of data set [9]: Cytotoxicity against human HEK293 cells assessed as reduction in cell viability measured after 28 hrs by PrestoBlue reagent based fluorescence analysis. The gist of the method:
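HEK293 cells seeded at 25*10³ per well in DMEM with 10% FBS, 2 mM L-Glu and 50 µg/ml gentamicin. Cells held 24 h at 37 °C, 5% CO2 before compound was added (final DMSO 0.1%), then incubated 28 h. Viability read by PrestoBlue fluorescence at 590 nm, expressed relative to 0.1% DMSO control (100%). CC50 derived by curve fitting.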

In another data set the test system is Klebsiella oxytoca. In words: Antibacterial activity against Klebsiella oxytoca R48 assessed as inhibition of bacterial growth measured after 16 to 20 hrs by two-fold serial microbroth dilution method. In kind it is functional, organism-based. The conditions noted are these: time 16-20 hrs. The gist of the method:
as §2

For data set [10], the system named is HEK293. In words: Induction of cell cycle arrest in human HEK293 cells assessed as decrease in accumulation of cells at G1 phase at 14.9 uM measured after 24 hrs by propidium iodide staining based flow cytometry. The conditions noted are these: hek293, 24 h. The gist of the method:
(§4)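 HEK293 cells exposed to compound or vehicle (0.1% DMSO), then harvested by centrifugation (400 × g, 5 min). Fixed/permeabilized in ice-cold 70% ethanol for 24 h at −20 °C, PBS-washed twice, treated with RNase A (0.5 mg/ml) for 5 min at room temperature, then PI (50 µg/ml) for 30 min. DNA content measured by flow cytometry on a linear scale. At least duplicate runs; mean ± S.E.M.; Wilcoxon test versus vehicle.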

Data set [11] has as its system HEK293. In words: Induction of cell cycle arrest in human HEK293 cells assessed as increase in accumulation of cells at G2/M phase at 14.9 uM after 24 hrs by propidium iodide staining based flow cytometry. The conditions noted are these: hek293, 24 h. Summed up:
as §4

For data set [12], the system named is HEK293. In words: Induction of cell cycle arrest in human HEK293 cells assessed as increase in accumulation of apoptotic cells at sub G1 phase at 14.9 uM after 24 hrs by propidium iodide staining based flow cytometry. The note with it: hek293, 24 h. The gist of the method: as §4
Data set [13] deals with HEK293. As to the kind of experiment: Induction of cell cycle arrest in human HEK293 cells assessed as increase in accumulation of cells at S phase at 12.6 uM after 24 hrs by propidium iodide staining based flow cytometry. The conditions noted are these: hek293, 24 h. Summed up: as §4
For data set [14], the system named is HEK293. In words: Induction of cell cycle arrest in human HEK293 cells assessed as increase in accumulation of apoptotic cells at sub G1 phase at 12.6 uM after 72 hrs by propidium iodide staining based flow cytometry. The note with it: hek293, 72 h. Summed up:
as §4

As to `CCn1c(O)c(C(=O)CC2c3c(cc4c(c3OC)OCO4)CCN2C)c(=O)n(CC)c1=S` (stereo not drawn), the result with Pseudomonas aeruginosa [1], with Hafnia alvei, in the data set on Klebsiella pneumoniae, in the data set with Candida albicans, in the data set with Pseudomonas aeruginosa [3] and with Klebsiella aerogenes was inactive. In addition, the outcome in the data set with Morganella morganii, with Enterobacter cloacae, in the data set with Escherichia coli [5], with Proteus sp., in the data set with Citrobacter koseri and in the data set on Escherichia coli [7] was inactive. Moreover, the outcome in the data set with Proteus vulgaris, in the data set on Aeromonas, in the data set on Enterobacter and in the data set with Klebsiella oxytoca was inactive. For the same compound, in [2], the selectivity ratio came out at 5.5. Besides, the Activity entry in the data set on HEK293 [4] and in the data set on HEK293 [6] was “Toxic” in each case. The outcome in the data set with Bacillus subtilis and in the data set on Staphylococcus aureus was Active. Moreover, in the data set on Escherichia coli [8], the MIC – broadly, the lowest concentration found to suppress growth – turned out to be 13.5 µM (≈ 6.23 µg/mL). Further, in data set [9], the CC50 (as a rule, the concentration that lowers cell viability or growth by half) at 28 h was determined as 71 µM.
For the compound `COc1c2c(cc3c1C(CC(=O)/C=C/C1=C(C)CCCC1(C)C)[N+](C)(C)CC3)OCO2.[I-]` (stereo not drawn), the Activity result in the data set on HEK293 [10], in the data set on HEK293 [11] and with HEK293 [12] was “Toxic” throughout. Also, the outcome with Pseudomonas aeruginosa [1], in the data set with Proteus sp., with Citrobacter koseri, with Proteus vulgaris and in the data set on Enterobacter was inactive. Moreover, the outcome in the data set with Hafnia alvei, in the data set on Klebsiella pneumoniae, in the data set on Candida albicans, in the data set with Pseudomonas aeruginosa [3], in the data set on Klebsiella aerogenes and in the data set on Morganella morganii was Active. The result in the data set on Enterobacter cloacae, with Escherichia coli [5], with Bacillus subtilis, in the data set with Escherichia coli [7], in the data set on Staphylococcus aureus and with Aeromonas was Active. In the data set with Klebsiella oxytoca, the outcome was Active. The MIC in the data set on Escherichia coli [8] was determined as 22.6 µM. The CC50 at 28 h in [9] turned out to be 14.9 µM.
For the compound `CCCc1ccc(C(=O)CC2c3c(cc4c(c3OC)OCO4)CC[N+]2(C)C)cc1.[I-]` (stereo not drawn), the Activity entry in the data set on HEK293 [13] and in the data set on HEK293 [14] was “Toxic” each time. In addition, the result in the data set with Pseudomonas aeruginosa [1], with Citrobacter koseri and with Klebsiella oxytoca was inactive. The result in the data set with Hafnia alvei, in the data set with Klebsiella pneumoniae, in the data set with Candida albicans, with Pseudomonas aeruginosa [3], in the data set on Klebsiella aerogenes and with Morganella morganii was Active. Further, the outcome with Enterobacter cloacae, in the data set on Escherichia coli [5], in the data set on Bacillus subtilis, in the data set with Proteus sp., in the data set on Escherichia coli [7] and in the data set with Proteus vulgaris was Active. In addition, the outcome in the data set with Staphylococcus aureus, in the data set on Aeromonas and with Enterobacter was Active. Also, the MIC in the data set on Escherichia coli [8] came out at 11.3 µM. For the same compound, in data set [9], the CC50 at 28 h turned out to be 12.6 µM.
